Results: the M2OR odorant receptor database
Changes are numbered by the printed parent chain.

Columns and labels:
Conditions in all cases: stereoisomer not certain
[1] = molecular target: T1, OR4S2 (Homo sapiens) (UniProt Q8NH73)
T1 sequence (whole entry): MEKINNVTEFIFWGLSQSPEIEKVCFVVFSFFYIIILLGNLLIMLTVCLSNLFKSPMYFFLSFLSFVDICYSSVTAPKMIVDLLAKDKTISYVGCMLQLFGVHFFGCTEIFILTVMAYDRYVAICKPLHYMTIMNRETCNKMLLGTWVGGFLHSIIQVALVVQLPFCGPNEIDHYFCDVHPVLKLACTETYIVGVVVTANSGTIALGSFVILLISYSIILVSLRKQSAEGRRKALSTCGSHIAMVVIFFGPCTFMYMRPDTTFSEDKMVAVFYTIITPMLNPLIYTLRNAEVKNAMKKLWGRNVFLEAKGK
Outline: (§1)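 Assay methods differ from source to source, frequently being transient luciferase assays in mammalian cell lines. For each receptor–molecule pair, the label responsive (active) applies when the original authors judged the measured signal statistically different from baseline, and non-responsive (inactive) applies otherwise.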

[2] = molecular target: T2, OR4X1 (Homo sapiens) (UniProt Q8NH49)
T2 sequence (whole entry): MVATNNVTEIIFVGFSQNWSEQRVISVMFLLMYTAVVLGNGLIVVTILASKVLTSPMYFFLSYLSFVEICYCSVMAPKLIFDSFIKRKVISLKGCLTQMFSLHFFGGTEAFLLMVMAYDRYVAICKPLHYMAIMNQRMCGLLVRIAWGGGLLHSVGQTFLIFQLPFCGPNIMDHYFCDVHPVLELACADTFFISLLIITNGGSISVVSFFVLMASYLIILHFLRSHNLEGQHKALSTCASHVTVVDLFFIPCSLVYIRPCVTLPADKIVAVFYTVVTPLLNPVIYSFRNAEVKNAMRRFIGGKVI
Outline: as §1

[3] = molecular target: T3, OR4X2 (Homo sapiens) (UniProt Q8NGF9)
T3 sequence (whole entry): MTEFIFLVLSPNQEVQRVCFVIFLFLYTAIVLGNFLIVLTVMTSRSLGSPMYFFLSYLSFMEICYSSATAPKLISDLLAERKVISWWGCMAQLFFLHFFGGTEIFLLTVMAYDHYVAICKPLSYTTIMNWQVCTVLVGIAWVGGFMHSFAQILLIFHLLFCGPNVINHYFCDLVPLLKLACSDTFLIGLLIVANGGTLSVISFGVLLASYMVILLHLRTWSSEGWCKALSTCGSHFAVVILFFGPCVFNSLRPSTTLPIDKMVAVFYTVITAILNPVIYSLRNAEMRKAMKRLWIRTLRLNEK
Outline: as §1

[4] = molecular target: T4, OR51A2 (Homo sapiens) (UniProt Q8NGJ7)
T4 sequence (whole entry): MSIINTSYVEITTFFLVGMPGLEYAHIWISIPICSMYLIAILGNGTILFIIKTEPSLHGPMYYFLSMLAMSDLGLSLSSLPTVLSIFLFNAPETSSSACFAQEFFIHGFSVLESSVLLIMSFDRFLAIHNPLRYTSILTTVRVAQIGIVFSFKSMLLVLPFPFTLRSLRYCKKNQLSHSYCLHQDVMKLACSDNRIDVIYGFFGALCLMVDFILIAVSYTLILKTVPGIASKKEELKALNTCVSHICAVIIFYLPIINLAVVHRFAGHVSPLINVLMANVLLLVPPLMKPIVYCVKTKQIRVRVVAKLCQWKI
Outline: as §1

[5] = molecular target: T5, OR51A4 (Homo sapiens) (UniProt Q8NGJ6)
T5 sequence (whole entry): T4 sequence (whole entry) with G59E, T94I, S97N, S167N, P227L, E235Q, G267R, M288T, K289N, W311R
Outline: as §1

[6] = molecular target: T6, OR51A7 (Homo sapiens) (UniProt Q8NH64)
T6 sequence (whole entry): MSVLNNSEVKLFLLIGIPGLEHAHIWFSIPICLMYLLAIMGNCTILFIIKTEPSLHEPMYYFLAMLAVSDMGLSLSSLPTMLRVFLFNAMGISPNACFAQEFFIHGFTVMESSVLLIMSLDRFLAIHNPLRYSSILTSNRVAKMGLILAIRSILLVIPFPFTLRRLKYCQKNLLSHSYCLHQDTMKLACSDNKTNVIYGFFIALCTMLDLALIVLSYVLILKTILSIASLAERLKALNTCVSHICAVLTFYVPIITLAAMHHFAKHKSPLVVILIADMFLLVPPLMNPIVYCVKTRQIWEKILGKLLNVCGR
Outline: as §1

[7] = molecular target: T7, OR51B2 (Homo sapiens) (UniProt Q9Y5P1)
T7 sequence (whole entry): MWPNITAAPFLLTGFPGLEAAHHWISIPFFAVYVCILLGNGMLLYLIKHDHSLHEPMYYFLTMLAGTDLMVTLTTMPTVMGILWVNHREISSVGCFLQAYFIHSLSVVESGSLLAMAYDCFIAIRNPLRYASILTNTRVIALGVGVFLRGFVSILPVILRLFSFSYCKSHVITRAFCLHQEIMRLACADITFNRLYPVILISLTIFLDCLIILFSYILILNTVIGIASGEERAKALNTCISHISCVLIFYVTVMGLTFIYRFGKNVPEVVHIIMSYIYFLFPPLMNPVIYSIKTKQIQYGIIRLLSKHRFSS
Outline: as §1

[8] = molecular target: T8, OR51B4 (Homo sapiens) (UniProt Q9Y5P0)
T8 sequence (whole entry): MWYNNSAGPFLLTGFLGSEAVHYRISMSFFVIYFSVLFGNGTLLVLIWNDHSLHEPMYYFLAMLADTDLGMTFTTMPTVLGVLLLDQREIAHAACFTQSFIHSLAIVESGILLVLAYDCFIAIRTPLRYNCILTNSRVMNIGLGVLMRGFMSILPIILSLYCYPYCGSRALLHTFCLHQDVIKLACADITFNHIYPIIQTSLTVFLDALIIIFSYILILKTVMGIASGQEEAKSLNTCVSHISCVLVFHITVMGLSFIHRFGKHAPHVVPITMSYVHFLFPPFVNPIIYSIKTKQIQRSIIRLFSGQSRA
Outline: as §1

[9] = molecular target: T9, OR51B5 (Homo sapiens) (UniProt Q9H339)
T9 sequence (whole entry): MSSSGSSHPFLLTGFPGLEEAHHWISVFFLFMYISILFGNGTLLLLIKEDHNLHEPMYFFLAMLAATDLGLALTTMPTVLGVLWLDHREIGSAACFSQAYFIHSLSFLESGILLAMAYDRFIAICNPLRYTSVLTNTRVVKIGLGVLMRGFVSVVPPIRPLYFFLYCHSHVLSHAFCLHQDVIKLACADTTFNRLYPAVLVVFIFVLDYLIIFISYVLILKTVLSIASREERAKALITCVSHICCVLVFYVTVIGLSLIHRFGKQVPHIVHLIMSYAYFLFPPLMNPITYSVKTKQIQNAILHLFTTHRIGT
Outline: as §1

[10] = molecular target: T10, OR51B6 (Homo sapiens) (UniProt Q9H340)
T10 sequence (whole entry): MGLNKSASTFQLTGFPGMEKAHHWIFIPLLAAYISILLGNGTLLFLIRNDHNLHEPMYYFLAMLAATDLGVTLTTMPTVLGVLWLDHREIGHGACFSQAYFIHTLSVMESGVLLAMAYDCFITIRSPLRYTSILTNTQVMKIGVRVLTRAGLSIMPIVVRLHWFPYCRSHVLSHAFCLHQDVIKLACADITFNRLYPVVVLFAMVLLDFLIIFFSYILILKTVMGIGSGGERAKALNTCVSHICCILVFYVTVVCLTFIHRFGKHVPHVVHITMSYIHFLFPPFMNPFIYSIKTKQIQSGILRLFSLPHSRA
Outline: as §1

[11] = molecular target: T11, OR51D1 (Homo sapiens) (UniProt Q8NGF3)
T11 sequence (whole entry): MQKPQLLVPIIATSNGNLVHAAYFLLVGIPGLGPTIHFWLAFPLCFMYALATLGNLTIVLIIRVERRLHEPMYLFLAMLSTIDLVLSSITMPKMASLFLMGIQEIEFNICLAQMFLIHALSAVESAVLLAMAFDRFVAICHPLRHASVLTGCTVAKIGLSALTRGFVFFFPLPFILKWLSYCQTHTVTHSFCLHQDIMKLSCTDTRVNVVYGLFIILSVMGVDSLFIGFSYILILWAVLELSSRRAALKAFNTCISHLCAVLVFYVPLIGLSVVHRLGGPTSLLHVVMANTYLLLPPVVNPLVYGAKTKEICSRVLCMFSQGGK
Outline: as §1

[12] = molecular target: T12, OR51E1 (Homo sapiens) (UniProt Q8TCB6)
T12 sequence (whole entry): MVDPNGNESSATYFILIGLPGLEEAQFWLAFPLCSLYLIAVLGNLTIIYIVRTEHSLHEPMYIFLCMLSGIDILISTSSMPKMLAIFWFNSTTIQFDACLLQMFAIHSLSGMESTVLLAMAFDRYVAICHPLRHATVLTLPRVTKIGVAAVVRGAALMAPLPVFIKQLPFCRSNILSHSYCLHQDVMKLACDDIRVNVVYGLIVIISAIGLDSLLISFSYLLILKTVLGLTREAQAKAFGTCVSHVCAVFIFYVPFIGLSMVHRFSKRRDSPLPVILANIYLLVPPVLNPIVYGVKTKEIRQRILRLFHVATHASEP
Outline: as §1

[13] = molecular target: T13, OR51E2 (Homo sapiens) (UniProt Q9H255)
T13 sequence (whole entry): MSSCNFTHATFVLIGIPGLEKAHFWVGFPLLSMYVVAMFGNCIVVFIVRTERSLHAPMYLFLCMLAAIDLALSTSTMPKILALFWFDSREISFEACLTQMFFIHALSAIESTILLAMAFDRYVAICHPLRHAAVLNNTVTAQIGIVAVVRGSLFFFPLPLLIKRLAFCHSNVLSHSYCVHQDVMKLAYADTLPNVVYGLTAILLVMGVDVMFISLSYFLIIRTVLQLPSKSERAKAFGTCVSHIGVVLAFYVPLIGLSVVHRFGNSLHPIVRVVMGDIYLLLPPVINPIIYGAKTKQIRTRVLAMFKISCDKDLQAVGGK
Outline: as §1

[14] = molecular target: T14, OR51F1 (Homo sapiens) (UniProt A6NGY5)
T14 sequence (whole entry): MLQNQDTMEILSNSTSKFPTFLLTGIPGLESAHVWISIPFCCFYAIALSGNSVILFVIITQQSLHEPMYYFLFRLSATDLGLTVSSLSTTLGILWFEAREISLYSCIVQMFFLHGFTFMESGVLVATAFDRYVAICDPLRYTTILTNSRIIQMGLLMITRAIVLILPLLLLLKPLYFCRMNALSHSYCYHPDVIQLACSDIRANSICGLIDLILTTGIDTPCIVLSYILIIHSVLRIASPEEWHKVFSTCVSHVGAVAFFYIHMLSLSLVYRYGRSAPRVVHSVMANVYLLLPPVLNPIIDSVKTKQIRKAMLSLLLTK
Outline: as §1

[15] = molecular target: T15, OR51F2 (Homo sapiens) (UniProt Q8NH61)
T15 sequence (whole entry): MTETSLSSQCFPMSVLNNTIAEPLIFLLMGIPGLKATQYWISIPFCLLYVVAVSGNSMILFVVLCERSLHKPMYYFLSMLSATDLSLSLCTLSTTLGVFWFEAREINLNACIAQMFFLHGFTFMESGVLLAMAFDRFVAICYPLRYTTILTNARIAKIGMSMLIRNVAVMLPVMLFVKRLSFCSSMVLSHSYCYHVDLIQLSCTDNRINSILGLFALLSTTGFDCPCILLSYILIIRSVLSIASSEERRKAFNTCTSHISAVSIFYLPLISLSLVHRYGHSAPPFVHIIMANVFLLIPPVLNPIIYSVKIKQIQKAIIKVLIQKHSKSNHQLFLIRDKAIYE
Outline: as §1

[16] = molecular target: T16, OR51G1 (Homo sapiens) (UniProt Q8NGK1)
T16 sequence (whole entry): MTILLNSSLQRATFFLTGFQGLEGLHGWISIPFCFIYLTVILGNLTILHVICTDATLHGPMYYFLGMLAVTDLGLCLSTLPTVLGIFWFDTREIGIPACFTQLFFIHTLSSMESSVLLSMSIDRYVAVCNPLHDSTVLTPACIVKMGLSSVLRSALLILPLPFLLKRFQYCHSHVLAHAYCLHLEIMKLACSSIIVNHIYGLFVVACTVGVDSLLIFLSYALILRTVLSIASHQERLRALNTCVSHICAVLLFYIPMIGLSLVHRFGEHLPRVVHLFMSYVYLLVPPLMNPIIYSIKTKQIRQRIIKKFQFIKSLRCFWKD
Outline: as §1

[17] = molecular target: T17, OR51G2 (Homo sapiens) (UniProt Q8NGK0)
T17 sequence (whole entry): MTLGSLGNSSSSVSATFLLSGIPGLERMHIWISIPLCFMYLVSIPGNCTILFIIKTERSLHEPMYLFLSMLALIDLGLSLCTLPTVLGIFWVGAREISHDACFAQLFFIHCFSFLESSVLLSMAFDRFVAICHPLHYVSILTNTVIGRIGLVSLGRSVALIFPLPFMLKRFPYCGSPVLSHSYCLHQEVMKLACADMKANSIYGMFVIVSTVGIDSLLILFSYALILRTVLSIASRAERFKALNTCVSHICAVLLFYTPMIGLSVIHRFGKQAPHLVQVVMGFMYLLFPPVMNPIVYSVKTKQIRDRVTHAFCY
Outline: as §1

[18] = molecular target: T18, OR51I1 (Homo sapiens) (UniProt Q9H343)
T18 sequence (whole entry): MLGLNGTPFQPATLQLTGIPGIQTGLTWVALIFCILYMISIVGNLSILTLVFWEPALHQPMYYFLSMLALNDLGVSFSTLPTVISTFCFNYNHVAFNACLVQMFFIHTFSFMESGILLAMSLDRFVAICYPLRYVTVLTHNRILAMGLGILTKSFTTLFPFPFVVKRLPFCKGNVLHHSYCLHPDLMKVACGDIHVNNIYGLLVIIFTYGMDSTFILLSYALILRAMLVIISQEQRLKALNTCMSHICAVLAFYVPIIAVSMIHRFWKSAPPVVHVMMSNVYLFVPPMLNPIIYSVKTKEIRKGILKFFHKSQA
Outline: as §1

[19] = molecular target: T19, OR51E1 (Homo sapiens) (UniProt Q8TCB6); remark: listed apart in the source
T19 sequence (whole entry): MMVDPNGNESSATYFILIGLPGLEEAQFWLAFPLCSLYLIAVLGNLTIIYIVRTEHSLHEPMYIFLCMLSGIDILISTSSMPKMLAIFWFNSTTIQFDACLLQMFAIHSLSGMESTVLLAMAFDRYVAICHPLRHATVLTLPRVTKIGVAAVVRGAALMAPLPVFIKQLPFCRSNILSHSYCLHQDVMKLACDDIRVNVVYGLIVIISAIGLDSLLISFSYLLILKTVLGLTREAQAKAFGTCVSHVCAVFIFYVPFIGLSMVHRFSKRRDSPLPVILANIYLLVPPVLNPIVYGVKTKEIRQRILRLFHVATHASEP
Outline: as §1

Measured: odorant receptor agonist call

CC(CO)CS (configuration not stated)
not listed: [19]
inactive: all other assays above

CCCCCCCCCCCCCC(=O)OCC
inactive: [9]

CC1=C(O)C(=O)C(C)O1 (configuration not stated)
not listed: [12] | [14]
inactive: all other assays above

CC(O)C(=O)[O-].[H+] (configuration not stated)
inactive: [9]

CCCCCC1CCCC(=O)O1 (configuration not stated)
not listed: [1] | [2] | [3] | [19]
inactive: all other assays above
